Measurements taken from ChEMBL document CHEMBL1155929, “3-(4-(6-Fluoroalkoxy-3,4-dihydroisoquinoline-2(1H)-yl)cyclohexyl)-1H-indole-5-carbonitriles for SERT imaging: chemical synthesis, evaluation in vitro and radiofluorination” (Bioorg Med Chem Lett, 2008).

How the values were obtained:
[1] = biological target: T1, Sodium-dependent serotonin transporter (Homo sapiens, UniProt P31645); assay: biochemical; type: cell-based, HEK293
Target sequence in this assay (P31645 whole entry): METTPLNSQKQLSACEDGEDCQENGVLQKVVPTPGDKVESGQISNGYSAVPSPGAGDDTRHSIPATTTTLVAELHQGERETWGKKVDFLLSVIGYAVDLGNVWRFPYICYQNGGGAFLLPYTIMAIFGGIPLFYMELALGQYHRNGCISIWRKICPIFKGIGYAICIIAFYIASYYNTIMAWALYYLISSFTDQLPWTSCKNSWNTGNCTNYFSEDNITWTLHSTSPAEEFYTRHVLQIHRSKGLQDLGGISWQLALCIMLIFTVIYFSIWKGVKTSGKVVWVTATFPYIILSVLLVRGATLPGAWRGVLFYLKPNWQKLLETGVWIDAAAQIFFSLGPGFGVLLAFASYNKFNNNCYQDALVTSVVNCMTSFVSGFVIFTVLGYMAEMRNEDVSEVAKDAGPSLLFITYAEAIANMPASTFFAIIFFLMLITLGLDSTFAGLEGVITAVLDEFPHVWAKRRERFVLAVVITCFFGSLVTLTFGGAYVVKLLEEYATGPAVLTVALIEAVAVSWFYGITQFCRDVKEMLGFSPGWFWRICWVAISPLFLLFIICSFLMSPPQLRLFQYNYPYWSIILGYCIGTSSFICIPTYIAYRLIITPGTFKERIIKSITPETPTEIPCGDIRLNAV

[2] = biological target: T1, Sodium-dependent serotonin transporter; assay: biochemical; type: cell-based, HEK293; remark: listed apart in the source
Target sequence in this assay (P31645 whole entry): as above

[3] = biological target: Sodium-dependent noradrenaline transporter (Homo sapiens, UniProt P23975); assay: Displacement of [3H]nisoxetine from human NET expressed in HEK293 cells; type: cell-based
Outline: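 Homogenate of HEK293 cells stably expressing hNET, in 50 mM Tris-HCl pH 7.4, 120 mM NaCl, 5 mM KCl. Incubated with 0.5 nM [3H]nisoxetine (KD 6.77 nM) and 6-12 test concentrations at 21 °C for 60 min. Nonspecific binding with 100 µM protriptyline. IC50 from triplicates per experiment; Ki calculated.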

[4] = biological target: Sodium-dependent dopamine transporter (Homo sapiens, UniProt Q01959); assay: Displacement of [3H]WIN-35428 from human DAT expressed in HEK293 cells; type: cell-based
Outline: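 Homogenate of HEK293 cells stably expressing hDAT, in 50 mM Tris-HCl pH 7.4, 100 mM NaCl. Incubated with 0.5 nM [3H]WIN35,428 (KD 24.1 nM) and 6-12 test concentrations on ice for 120 min. Nonspecific binding with 10 µM GBR12909. IC50 from triplicates per experiment; Ki calculated.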

[5] = biological target: T2, 5-hydroxytryptamine receptor 1A (Rattus norvegicus, UniProt P19327); assay: Displacement of [3H]8-OH-DPAT from 5HT1A receptor in rat cortical membrane; type: cell membranes
T2 sequence (P19327 whole entry): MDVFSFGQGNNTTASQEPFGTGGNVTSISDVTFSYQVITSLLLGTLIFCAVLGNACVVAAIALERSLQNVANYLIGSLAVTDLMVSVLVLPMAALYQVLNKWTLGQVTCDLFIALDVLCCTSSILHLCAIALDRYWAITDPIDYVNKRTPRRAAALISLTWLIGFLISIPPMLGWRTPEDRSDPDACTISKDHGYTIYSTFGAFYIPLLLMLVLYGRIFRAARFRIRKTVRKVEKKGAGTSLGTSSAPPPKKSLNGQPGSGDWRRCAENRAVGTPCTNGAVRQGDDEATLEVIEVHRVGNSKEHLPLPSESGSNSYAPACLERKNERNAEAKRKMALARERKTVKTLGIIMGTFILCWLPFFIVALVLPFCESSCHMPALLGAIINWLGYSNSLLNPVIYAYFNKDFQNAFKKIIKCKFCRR
Outline: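 Rat cortical membrane homogenate diluted in 50 mM Tris-HCl pH 7.4, 4 mM CaCl2, 0.1% ascorbic acid. Incubated with 0.3 nM [3H]-8-OH-DPAT and 6-12 test concentrations at 21 °C for 60 min. Nonspecific binding defined with 10 µM serotonin hydrochloride. IC50 from triplicates per experiment, at least three independent experiments; Ki calculated.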

[6] = biological target: T1, Sodium-dependent serotonin transporter; assay: Ratio of Ki for displacement of [3H]paroxetine to displacement of [3H]citalopram from human SERT expressed in […] cells; type: cell-based
Target sequence in this assay (P31645 whole entry, looked up): as the sequence (P31645 whole entry) above

[7] = Partition coefficient, log D in phosphate buffer at pH 7.2 to 7.4 by extractive method; type: physicochemical; settings: octanol/water
Outline: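 Batch n-octanol–buffer extraction of the 18F-labelled tracer. Buffers were 50 mM Sørensen phosphate pH 7.2, Dulbecco's PBS pH 7.2, and 30 mM Tris-HCl pH 7.4. n = 3 per buffer system.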

[8] = Partition coefficient, log D at pH 7.2 to 7.4 by HPLC Supelcosil; type: physicochemical; settings: octanol/water
Outline: (§1)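 HPLC log D on Multisorb RP18-7 or Supelcosil ABZ+ Plus columns. Gradient from 5% MeCN + 20 mM ammonium acetate to 80% MeCN + 20 mM ammonium acetate over 55 min at 1 ml/min. n ≥ 3 per standard or sample.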

[9] = Partition coefficient, log D at pH 7.2 to 7.4 by HPLC Multisorb; type: physicochemical; settings: octanol/water
Outline: as §1

Cortex = assay: Stability in rat cortex at pH 7.2 to 7.4 after 120 mins; type: ADME, tissue-based; settings: buffer, pH 7.2, 2 h
Outline: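 18F tracer incubated at 37 °C in rat cortex homogenate in Tris-HCl, pH 7.2–7.4, for up to 120 min. Sampled every 30 min and analysed by radio-HPLC and TLC.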

[10] = Stability in aqueous sodium hydroxide at 80 degC after 30 mins; type: physicochemical; settings: buffer, 0.5 h
Outline: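 18F tracer held in 0.1 or 1.3 M aqueous NaOH at 80 °C. Analysed by radio-HPLC and TLC.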

[11] = Protein binding in rat plasma by acetonitrile precipitation; type: ADME, cell-free; settings: read-out: PB (converted)
Outline: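 18F tracer incubated in freshly isolated rat plasma (protein 95 mg/ml) for 30 min at 37 °C. Protein precipitated with MeCN and extracted twice. Centrifuged at 2000g for 30 min at room temperature; n = 3.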

Sequence of Sodium-dependent dopamine transporter (Q01959 whole entry): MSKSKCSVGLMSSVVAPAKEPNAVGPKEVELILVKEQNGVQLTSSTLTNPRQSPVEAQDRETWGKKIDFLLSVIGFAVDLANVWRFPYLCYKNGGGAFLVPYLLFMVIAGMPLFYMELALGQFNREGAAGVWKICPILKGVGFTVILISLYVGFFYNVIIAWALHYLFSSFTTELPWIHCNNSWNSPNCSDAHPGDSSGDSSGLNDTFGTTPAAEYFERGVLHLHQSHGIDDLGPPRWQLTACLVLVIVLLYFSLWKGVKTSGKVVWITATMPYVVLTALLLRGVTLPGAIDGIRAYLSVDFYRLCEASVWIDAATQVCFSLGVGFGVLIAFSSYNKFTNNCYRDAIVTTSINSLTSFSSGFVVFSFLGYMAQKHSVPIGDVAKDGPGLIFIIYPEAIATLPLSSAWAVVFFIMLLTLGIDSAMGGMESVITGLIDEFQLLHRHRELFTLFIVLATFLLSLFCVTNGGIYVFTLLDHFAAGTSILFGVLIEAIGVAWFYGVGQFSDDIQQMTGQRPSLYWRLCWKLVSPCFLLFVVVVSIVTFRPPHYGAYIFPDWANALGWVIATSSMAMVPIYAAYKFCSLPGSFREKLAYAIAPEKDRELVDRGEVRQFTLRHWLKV
Sequence of Sodium-dependent noradrenaline transporter (P23975 whole entry): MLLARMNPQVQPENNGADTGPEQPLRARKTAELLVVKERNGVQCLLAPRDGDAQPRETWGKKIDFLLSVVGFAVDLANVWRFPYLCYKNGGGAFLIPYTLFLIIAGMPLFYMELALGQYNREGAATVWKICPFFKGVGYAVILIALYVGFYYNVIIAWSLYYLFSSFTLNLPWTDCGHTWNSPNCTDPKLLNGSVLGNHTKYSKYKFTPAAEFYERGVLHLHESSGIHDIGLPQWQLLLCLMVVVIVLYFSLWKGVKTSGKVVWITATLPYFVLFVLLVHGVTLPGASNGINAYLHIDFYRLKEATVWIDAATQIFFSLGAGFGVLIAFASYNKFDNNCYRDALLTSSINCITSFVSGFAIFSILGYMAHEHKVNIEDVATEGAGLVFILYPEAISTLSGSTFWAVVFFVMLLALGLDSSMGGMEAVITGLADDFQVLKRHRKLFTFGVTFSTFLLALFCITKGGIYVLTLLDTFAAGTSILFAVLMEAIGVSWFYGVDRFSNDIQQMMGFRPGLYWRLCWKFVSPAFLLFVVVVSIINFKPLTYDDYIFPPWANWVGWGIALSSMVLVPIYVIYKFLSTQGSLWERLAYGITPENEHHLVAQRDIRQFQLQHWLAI

SMILES	Ki [1]	Ki [2]	Ki [3]	Ki [4]	Ki [5]	fold change (FC) [6]	logD [7]	chromatographic logD [8]	logD [9]	Stability (Cortex)	Stability [10]	fraction unbound [11]
N#Cc1ccc2[nH]cc([C@H]3CC[C@H](N4CCc5cc(OCCCF)ccc5C4)CC3)c2c1	327 nM	2310 nM	102 nM	343 nM	2860 nM	7.1						
Cc1ccc(Sc2ccccc2CN(C)C)c(N)c1	0.73 nM	2.03 nM										
N#Cc1ccc2[nH]cc([C@H]3CC[C@@H](N4CCc5cc(OCCCF)ccc5C4)CC3)c2c1	6.16 nM	914 nM	772 nM	366 nM	5670 nM	140						
COc1ccc2c(c1)CCN([C@H]1CC[C@H](c3c[nH]c4ccc(C#N)cc43)CC1)C2	73.7 nM	518 nM	96.7 nM	462 nM	267 nM	7						
N#Cc1ccc2[nH]cc([C@H]3CC[C@H](N4CCc5cc(OCCC[18F])ccc5C4)CC3)c2c1							2.36	2.49	3.27	Stable	Stable	
N#Cc1ccc2[nH]cc([C@H]3CC[C@H](N4CCc5ccccc5C4)CC3)c2c1	90.7 nM	286 nM	184 nM	309 nM	2530 nM	3.2						
COc1ccc2c(c1)CCN([C@H]1CC[C@@H](c3c[nH]c4ccc(C#N)cc43)CC1)C2	4.1 nM	165 nM	1020 nM	370 nM	13100 nM	40.2						
N#Cc1ccc2[nH]cc([C@H]3CC[C@@H](N4CCc5ccccc5C4)CC3)c2c1	4.51 nM	189 nM	1430 nM	424 nM	> 1000 nM	41.9						
N#Cc1ccc2[nH]cc([C@H]3CC[C@@H](N4CCc5cc(OCCC[18F])ccc5C4)CC3)c2c1							2.47	2.54	3.27	Stable	Stable	0.973
